Compound activity from PubChem.
This is a sample that favours compounds with a hit; in the whole collection about 2.5% have one here.
TRPC6 inh = blocks the mouse TRPC6 cation channel | actives 1.1% (n = 310,000) | HEK293-TRPC6, membrane potential dye, ACh-evoked depolarization; active compounds read low | Q61143 | AID 2553 | B-score at 10 µM;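 active = B-score under library mean minus 3 SD, initial fluorescence not abnormally high, positive integrated signal ratio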;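 also: B-score derived from integrated fluorescence ratio over the kinetic read; more negative B-score means stronger inhibition of depolarization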
TRPC6 activator = mouse TRPC6 channel activation. Q61143. actives 0.13% (n = 310,000). HEK293-TRPC6 membrane potential dye fluorescence; active compounds read high. B-score at 10 µM;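 active = B-score of the integrated fluorescence ratio above library mean plus 3 SD, and starting fluorescence ratio within library mean plus 5 SD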;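 also: higher score means more depolarization so channel activation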
TRPC4 agonist = TRPC4 (mouse) channel activation; actives 0.49% (n = 310,000); AID 2237; HEK293 TRPC4beta/mu-opioid, Fluo4 calcium fluorescence; active compounds read high; B-score at 10 µM;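 active = B-score above 5 SD of library B-scores, and initial fluorescence ratio not above library mean plus 5 SD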;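 also: positive B-score marks a calcium rise read as TRPC4 activation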
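System: HEK293 cells stably co-expressing mouse TRPC4beta and mu-opioid receptor; Schedule: Fluo4 dye loading 45 min at room temperature, 110 s recording; Detection: Fluo4 fluorescence, kinetic; Evaluation: B-scored integrated calcium fluorescence ratio; Controls: buffer (low) and maximal DAMGO (high).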
TRPC4 block = blocks the mouse TRPC4 cation channel | HEK293 TRPC4beta/mu-opioid, DAMGO-evoked Fluo4 calcium flux; active compounds read low | AID 2247 | actives 0.39% (n = 300,000) | B-score at 10 µM | Q9QUQ5;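 active = B-score over 3 SD under the library average, no early fluorescence shift, positive overall ratio signal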
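Assay system: TRPC4beta/mu-opioid receptor HEK293 cell line; compound dosing: single concentration per test compound; detection: Fluo4 Ca2+ flux fluorescence; evaluation: per-well B score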
DSG3 Ab inh = human desmoglein-3 autoantibody binding inhibition | DSG3-coupled beads, scFv-anti-DSG3-GFP binding, flow cytometry; active compounds read low | AID 588358 | actives 0.48% (n = 310,000) | binding (percent of control), % at 10 µM | P32926;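 active = binding more than 3 SD below its plate's average and above zero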;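 also: hits lower antibody fragment binding to DSG3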
Target sequence (P32926 whole entry, looked up, the tested form may be a part): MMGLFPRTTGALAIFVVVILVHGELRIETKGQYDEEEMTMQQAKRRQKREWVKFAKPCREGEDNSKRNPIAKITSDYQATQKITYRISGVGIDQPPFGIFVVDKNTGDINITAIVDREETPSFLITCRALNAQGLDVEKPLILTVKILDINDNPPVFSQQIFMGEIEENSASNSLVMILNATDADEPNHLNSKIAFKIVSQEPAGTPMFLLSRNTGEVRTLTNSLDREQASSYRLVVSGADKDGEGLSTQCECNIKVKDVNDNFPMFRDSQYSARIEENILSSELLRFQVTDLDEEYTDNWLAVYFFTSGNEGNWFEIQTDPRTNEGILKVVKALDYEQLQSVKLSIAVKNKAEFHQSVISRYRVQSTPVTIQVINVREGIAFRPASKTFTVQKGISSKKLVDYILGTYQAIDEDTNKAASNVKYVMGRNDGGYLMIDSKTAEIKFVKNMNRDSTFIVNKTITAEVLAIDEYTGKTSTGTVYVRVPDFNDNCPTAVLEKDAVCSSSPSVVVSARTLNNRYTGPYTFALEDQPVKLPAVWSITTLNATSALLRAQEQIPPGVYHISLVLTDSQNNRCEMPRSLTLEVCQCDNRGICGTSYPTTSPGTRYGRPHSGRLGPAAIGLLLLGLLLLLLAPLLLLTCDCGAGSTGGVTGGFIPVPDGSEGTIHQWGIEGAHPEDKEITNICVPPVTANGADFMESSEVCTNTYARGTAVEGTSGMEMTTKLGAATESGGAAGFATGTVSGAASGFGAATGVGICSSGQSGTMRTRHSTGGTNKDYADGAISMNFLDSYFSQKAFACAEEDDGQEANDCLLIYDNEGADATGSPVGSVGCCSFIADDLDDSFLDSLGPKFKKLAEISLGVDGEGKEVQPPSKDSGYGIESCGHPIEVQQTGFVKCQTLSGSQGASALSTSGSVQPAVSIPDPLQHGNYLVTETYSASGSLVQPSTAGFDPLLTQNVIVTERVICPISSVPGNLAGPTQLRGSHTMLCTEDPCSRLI
TRPC4 PAM = TRPC4 (mouse) allosteric potentiation; actives 0.42% (n = 310,000); HEK293 TRPC4beta/mu-opioid, DAMGO EC20, Fluo-4 Ca2+ flux; active compounds read high; Q9QUQ5; B-score at 10 µM;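 active = B-score of calcium response area above 5 SD of library B-scores, with initial fluorescence ratio within 5 SD of library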
Hits are given with their value; 0 = inactive; - = not tested or not shown; ! = not active in a repeat.

SMILES	TRPC6 inh	TRPC6 activator	TRPC4 agonist	TRPC4 block	DSG3 Ab inh	TRPC4 PAM
CCC(C)(C)NC(=O)C(c1ccccc1F)N(Cc1ccco1)C(=O)Cn1nnc2ccccc21 (configuration not stated)	0	44.1	0	0	0	0
O=C(C1CCN(C2CCN(CC3CC=CCC3)CC2)CC1)N1CCOCC1 (configuration not stated)	0	0	0	0	0	0
Cc1nnc(Sc2cc(NCCCO)c([N+](=O)[O-])c3nonc23)s1	0	0	0	-6	0	0
CC(C)(C)C(=O)NC(=S)NNC(=O)c1sc2ccccc2c1Cl	0	0	256	0	0	0
Cc1ccc(Cl)cc1NC(=S)NCc1cccn1C	0	0	0	0	-	0
c1ccc(CN(CC2=NCCN2)c2ccccc2)cc1	0	0	0	0	14!	0
COc1ccc(CCNCC(O)COc2ccc(OC)cc2C(C)(C)C)cc1 (configuration not stated)	0	0	0	0	0	16
CCOC(=O)Cn1c(-c2ccccn2)nc2ccccc21	0	0	0	0	0	0
Cc1oc(-c2ccccc2Cl)nc1CS(=O)CC(=O)NCCCN1CC(C)CC(C)C1 (configuration not stated)	0	0	95	0	0	0
CCOCCCNC(=O)C(NC(=O)Cc1cccs1)c1ccc(Cl)cc1 (configuration not stated)	0	0	0	0	0	0
CC(C)c1ccc(NC(=O)CCNS(=O)(=O)c2cc(Br)cnc2N)cc1	0	0	0	0	0	0
COc1ccc(/C=C(/NC(=O)/C=C/c2ccccc2)C(=O)NCCCCCC(=O)O)cc1	0	0	0	0	0	0
COc1ccc(N2CCN(C(=O)C(=O)c3c(C)[nH]c4ccccc34)CC2)cc1	0	0	0	0	0	0
Cc1cc(N2CCOCC2)nc2ccc(NC(=S)N3CCN(c4ccccc4)CC3)cc12	0	0	0	0	1.0	0
CNS(=O)(=O)c1ccc(NC(=O)Nc2cccc(F)c2)cc1	0	0	44	0	0	0
CC(C)(C)c1csc(NC(=O)c2cccs2)n1	0	0	0	0	0	0
Cc1ccsc1C(=O)NCCc1ccc(S(N)(=O)=O)cc1	0	0	0	0	0	0
COc1ccc(/C=N/NC(=O)CCN2CCN(c3ccccc3)CC2)c(OC)c1OC	0	0	0	0	0	0
Cc1c(C(=O)N2CCC(C(N)=O)CC2)oc2ccc(Br)cc12	0	0	0	0	0	0
CC1Cc2ccccc2N1C(=O)CSc1nc2c(c(=O)n(C)c(=O)n2C)n1Cc1ccccc1 (configuration not stated)	0	0	245	-7	0	13
Clc1ccc(OCCCc2nc(-c3ccncc3)no2)c(Cl)c1	0	0	0	-9	0	0
O=C(CC1=NCCNC(c2ccccc2)C1)c1ccccc1O (configuration not stated)	0	0	0	0	0	10
COc1cc(CN2CCc3ccccc3C2)ccc1O	0	0	0	0	0	0
CCc1ccc2[nH]c(=O)c(CN(Cc3nnnn3C3CCCC3)C3CCCCC3)cc2c1	0	0	0	0	0	10
Cn1nc(OCC(=O)O)cc1C(F)(F)F	0	0	0	0	0	0
CCOC(=O)C1CCN(CC(O)COCc2ccc(Cl)cc2)CC1 (configuration not stated)	0	0	0	0	0	0
COc1ccc(C(CNC(=O)c2ccc(S(=O)(=O)Nc3ccc(F)cc3)cc2)N(C)C)cc1 (configuration not stated)	0	0	66	0	0	0
Cc1cc(C(=O)N2CCN(S(C)(=O)=O)CC2)sc1-c1ccccc1	0	0	0	0	86	0
Cc1ccccc1N1CC(O)(c2cccs2)[N+]2=C1CCCC2 (configuration not stated)	0	0	0	-9	0	0
